Screening data from PubChem BioAssay.
Compounds with a hit are over-represented: about 6.7% of the library has one in this group of screens.
T cruzi repl – inhibitors of intracellular T. cruzi growth, primary screen, luminescence, NIH3T3 host cells. 1.4% of 300,000 active. inhibition, % (no concentration beside the values). T. cruzi beta-gal in NIH3T3, 90 h;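 active means mean inhibition across valid replicates above about 55%, limit read from the data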;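 further: signal also drops with host cell toxicity which is not excluded here; 0% = plate median of DMSO wells and 100% = zero luminescence signal; higher percent means less beta-gal luminescence so fewer parasites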
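Test system: β-gal T. cruzi (Tulahuen C4) inside NIH/3T3 cells / Quantity: 5,000 cells/well / Measured by: luminescence from GalScreen with 0.05% NP40, read after 60 min / Medium: DMEM plus 2% FBS / Measure: parasite load inhibition, % / Reagent: Tulahuen C4 trypomastigotes, 5000/well / Schedule: co-culture of at least 90 h after 3 h attachment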
PREPL inhibitor – PREPL enzyme inhibitors, primary screen, biochemical, fluorescence polarization; inhibition, % at 5.96 µM; recombinant PREPL, fluorescence polarization activity-based probe; Prolyl endopeptidase-like (Homo sapiens), Q4J6C6; 0.68% of 320,000 active; in the data active means inhibition above about 43%;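 further: 0% = enzyme with DMSO and 100% = wells lacking enzyme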
Target sequence (Q4J6C6 whole entry, looked up): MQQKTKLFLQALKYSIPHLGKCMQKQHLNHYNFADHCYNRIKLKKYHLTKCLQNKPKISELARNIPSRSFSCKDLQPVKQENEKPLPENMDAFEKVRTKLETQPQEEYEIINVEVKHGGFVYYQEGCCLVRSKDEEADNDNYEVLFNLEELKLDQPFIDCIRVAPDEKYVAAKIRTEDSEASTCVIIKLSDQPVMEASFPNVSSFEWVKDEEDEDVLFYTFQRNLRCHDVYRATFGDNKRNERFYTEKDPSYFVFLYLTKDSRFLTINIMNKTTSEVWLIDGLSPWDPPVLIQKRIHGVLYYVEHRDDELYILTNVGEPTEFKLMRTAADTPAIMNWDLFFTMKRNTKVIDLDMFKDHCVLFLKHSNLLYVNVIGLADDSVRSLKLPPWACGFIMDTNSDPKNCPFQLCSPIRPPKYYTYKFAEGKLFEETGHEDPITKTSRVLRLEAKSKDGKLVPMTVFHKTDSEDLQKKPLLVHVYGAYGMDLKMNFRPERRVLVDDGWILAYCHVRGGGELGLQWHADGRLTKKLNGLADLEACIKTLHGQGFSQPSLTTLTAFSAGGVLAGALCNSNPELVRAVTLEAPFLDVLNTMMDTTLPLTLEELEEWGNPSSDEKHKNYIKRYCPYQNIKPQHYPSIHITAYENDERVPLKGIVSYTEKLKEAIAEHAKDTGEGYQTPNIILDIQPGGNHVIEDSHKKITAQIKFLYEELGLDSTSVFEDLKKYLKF
CHOP inhibitor – inhibitors of CHOP promoter induction, primary screen, cell-based, unfolded protein response, luciferase reporter | inhibition, % at 10 µM | CHO-K1 CHOP-promoter luciferase, tunicamycin-induced, 15-18 h | AID 2732, 2010 | 3.8% of 220,000 active;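 active means compounds that reduced the stress-induced luciferase reporter signal by more than about 70% of percent inhibition, limit read from the data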;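 further: 0% = tunicamycin plus vehicle and 100% = wells without tunicamycin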
Beta cell apopt – inhibitors of cytokine-induced beta cell apoptosis, primary screen, luminescence; INS-1E cytokine-induced death, ATP luminescence, 48 h; percent of positive-control rescue, neutral wells zero; protection from apoptosis, % (no concentration beside the values); 0.8% of 300,000 active; AID 435005, 2010;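 active means Every replicate reaches about 75%, or at least half do and their mean reaches it too, limit read from the data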;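 further: 0% = cytokine-treated negative control wells and 100% = positive control rescue; higher means more ATP so stronger rescue from cytokine killing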
NR3A LBD binder – binders of NR3A ligand-binding domain, primary screen, biophysical, differential scanning fluorimetry, uHTS | NR3A LBD differential scanning fluorimetry, Tm shift; 0% = protein alone, 100% = glycine-bound protein | 2.5% of 340,000 active | Tm shift relative to glycine control, % at 25 µM | Glutamate receptor ionotropic, NMDA 3A (GRIN3A) ligand-binding domain;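 active means melting temperature shift of at least 10% of the positive control shift, at one fixed dose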
CSC inhib – cancer stem cell viability inhibitors, primary screen, luminescence; cancer stem cell-like cells viability; inhibition, % at 7.5 µM; 1.1% of 300,000 active; AID 2717, 2010; in the data active means inhibition above about 75%; tested in HMLE shEcad cells
Starred values were filed as active, the others as inactive.

What do the screens show for `COc1ccc(S(=O)(=O)N2CCOCC2)cc1NC(=O)COC(=O)c1ccc([N+](=O)[O-])s1`?
PREPL inhibitor: 6.4; Beta cell apopt: -3.7; NR3A LBD binder: 0.5; CSC inhib: -2.1

Results for C[C@H](CO)N1C[C@H](C)[C@@H](CN(C)Cc2ccncc2)Oc2ccc(NC(=O)CCCCCC(=O)Nc3ccccc3N)cc2C1=O ?
PREPL inhibitor: 9.7; Beta cell apopt: -1.5; NR3A LBD binder: -3.5; CSC inhib: -20.3

What do the screens show for `Cc1cccc(N(C(=O)c2ccco2)C(C(=O)NC2CCCC2)c2ccco2)c1C` (centres undefined)?
T cruzi repl: -6.0; NR3A LBD binder: 0.2

Results for CCOC(=O)c1c(NC(=O)/C=C/C(=O)O)sc(C)c1-c1ccc(Cl)cc1 ?
T cruzi repl: 22.7; PREPL inhibitor: -17.1; CHOP inhibitor: -3.6; Beta cell apopt: 7.5; NR3A LBD binder: -3.1; CSC inhib: 75.2*

Results for Cc1ccc(C)c(NC(=O)c2cc(-c3ccccc3O)n[nH]2)c1 ?
T cruzi repl: 3.0; Beta cell apopt: 1.1; NR3A LBD binder: 4.7; CSC inhib: 9.4

What do the screens show for `COc1ccc(/C=C2\CCCC3C2=NN(C(=O)c2scnc2C)C3c2ccc(OC)c(OC)c2)cc1OC` (centres undefined)?
T cruzi repl: 25.0; PREPL inhibitor: 5.0; CHOP inhibitor: 15.1; Beta cell apopt: 3.1; NR3A LBD binder: 11.2*; CSC inhib: -20.2

What do the screens show for `COc1ccc(C(=O)Nc2cccc(/C=C/c3nc4ccccc4c(=O)[nH]3)c2)cc1`?
T cruzi repl: 16.9; PREPL inhibitor: -4.7; CHOP inhibitor: 91.4*; Beta cell apopt: 42.5; NR3A LBD binder: 9.3; CSC inhib: 77.5*

Results for CC(=O)Nc1c(C(=O)c2ccc(F)cc2)oc2ccccc12 ?
T cruzi repl: -10.3; PREPL inhibitor: -19.0; CHOP inhibitor: 14.1; Beta cell apopt: 0.6; NR3A LBD binder: -0.5; CSC inhib: -5.0

What do the screens show for `O=S(=O)(N/N=C1/CC(c2ccccc2)Oc2ccccc21)c1ccc(Br)cc1` (centres undefined)?
T cruzi repl: 6.0; PREPL inhibitor: -6.7; CHOP inhibitor: 94.2*; Beta cell apopt: 11.2; NR3A LBD binder: 20.8*; CSC inhib: 89.1*

Results for CC(=O)NCCn1c(SCc2cc(F)ccc2F)nc2ccccc2c1=O ?
T cruzi repl: 68.2*; PREPL inhibitor: 11.4; CHOP inhibitor: 34.1; Beta cell apopt: 0.3; NR3A LBD binder: -0.3; CSC inhib: 13.1

Results for CC(C(=O)N1CCCC1)N(C)CC(=O)Nc1cccc(F)c1 (centres undefined) ?
PREPL inhibitor: 20.9; Beta cell apopt: 1.0; NR3A LBD binder: -0.3

How did CCCN1CCC(=O)NC1=S do in these assays?
NR3A LBD binder: -1.2

What do the screens show for `O=C(Cc1ccccc1Cl)Nc1ccc(S(=O)(=O)Nc2nccs2)cc1`?
T cruzi repl: -10.2; PREPL inhibitor: -1.4; Beta cell apopt: -6.7; NR3A LBD binder: -11.2; CSC inhib: 9.7

How did Oc1ccc2ccccc2c1CNc1ccc(Br)cn1 do in these assays?
T cruzi repl: 0.6; PREPL inhibitor: -5.6; Beta cell apopt: -2.7; NR3A LBD binder: 24.8*; CSC inhib: -14.0

Results for CS(=O)(=O)Nc1cccc2[nH]ncc12 ?
T cruzi repl: 6.7; PREPL inhibitor: 10.8; CHOP inhibitor: 10.5; NR3A LBD binder: 1.1; CSC inhib: 1.8

How did CN(CC(=O)Nc1ccc(Cl)cc1F)C1=NS(=O)(=O)c2ccccc21 do in these assays?
PREPL inhibitor: 14.6; Beta cell apopt: -2.4; NR3A LBD binder: 1.1; CSC inhib: -21.2

Results for CC(=O)c1csc(CS(=O)(=O)c2ccccn2)n1 ?
T cruzi repl: -15.3; PREPL inhibitor: -2.4; CHOP inhibitor: -9.0; Beta cell apopt: -6.5; NR3A LBD binder: 0.4; CSC inhib: -4.5

How did OC(Cc1ccncc1)(c1ccccc1)c1ccccc1 do in these assays?
T cruzi repl: 44.7; PREPL inhibitor: -7.8; Beta cell apopt: -2.1; NR3A LBD binder: 14.2*; CSC inhib: 3.5

What do the screens show for `CCCCc1ccc(/C(C)=N/Nc2cc(N3CCOCC3)nc(C)n2)cc1`?
T cruzi repl: 61.9*; PREPL inhibitor: 9.2; Beta cell apopt: 12.8; NR3A LBD binder: 4.2; CSC inhib: 79.9*

How did Cc1cc(C)c(S(=O)(=O)NCCc2ccccc2)c(C)c1 do in these assays?
T cruzi repl: 10.3; PREPL inhibitor: -15.4; CHOP inhibitor: 54.7; Beta cell apopt: -8.1; NR3A LBD binder: -2.3; CSC inhib: -3.7

How did COc1ccc(OCCOCCN2CCOCC2)cc1 do in these assays?
T cruzi repl: -18.1; PREPL inhibitor: 11.0; CHOP inhibitor: -12.4; Beta cell apopt: 0.0; NR3A LBD binder: 2.2; CSC inhib: 13.3

Results for Cc1ccc(N(CC(=O)O)S(C)(=O)=O)cc1Cl ?
T cruzi repl: -1.6; PREPL inhibitor: 3.6; CHOP inhibitor: -2.2; Beta cell apopt: -9.9; NR3A LBD binder: 11.5*; CSC inhib: -4.9

What do the screens show for `O=C(NCCCN1CCOCC1)c1ccc2c(c1)N(Cc1c(F)cccc1Cl)C(=O)CS2`?
T cruzi repl: 5.9; PREPL inhibitor: -77.6; Beta cell apopt: 1.1; NR3A LBD binder: 2.4; CSC inhib: -7.8

How did CCOC(=O)c1ccc(OCC2NCCc3cc(OC)c(OC)cc32)cc1 (centres undefined) do in these assays?
T cruzi repl: 13.3; PREPL inhibitor: 2.3; Beta cell apopt: -5.6; NR3A LBD binder: 1.2; CSC inhib: 4.2

Results for Cc1cc(C)nc(NC(=NCCc2c[nH]c3ccccc23)NC(=O)Nc2ccccc2)n1 ?
T cruzi repl: 49.1; PREPL inhibitor: 22.6; CHOP inhibitor: 66.9; Beta cell apopt: 7.6; NR3A LBD binder: 10.2*; CSC inhib: 42.1

What do the screens show for `CCC(C(=O)OC)n1c(-c2ccccc2)nc2ccccc2c1=O` (centres undefined)?
T cruzi repl: -7.0; PREPL inhibitor: -4.2; CHOP inhibitor: 71.2*; Beta cell apopt: -1.6; NR3A LBD binder: -1.0

How did CC(=O)Nc1ccc(S(=O)(=O)N(C)CC(=O)OCC(=O)NNC(=O)c2ccccc2F)cc1 do in these assays?
T cruzi repl: 16.7; PREPL inhibitor: 14.9; Beta cell apopt: 3.8; NR3A LBD binder: 17.6*; CSC inhib: 1.0
